Results taken from the M2OR odorant receptor database.

Biological target: T1, OR1G1 (Homo sapiens) (UniProt P47890)
T1 sequence (whole entry): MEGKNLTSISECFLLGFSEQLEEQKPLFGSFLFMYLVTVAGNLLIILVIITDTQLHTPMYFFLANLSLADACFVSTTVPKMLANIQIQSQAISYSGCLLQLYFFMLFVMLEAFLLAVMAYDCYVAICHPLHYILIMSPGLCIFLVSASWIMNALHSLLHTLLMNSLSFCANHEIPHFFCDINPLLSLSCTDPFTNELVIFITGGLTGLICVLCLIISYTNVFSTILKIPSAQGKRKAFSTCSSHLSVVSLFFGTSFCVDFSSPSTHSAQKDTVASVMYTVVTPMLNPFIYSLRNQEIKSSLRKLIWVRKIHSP
Settings: stereoisomer not certain
Procedure, shortened: (§1)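 Whether a receptor–molecule pair is responsive (active) rests on the original authors' judgment that its measured signal was statistically different from baseline. Pairs without that judgment are non-responsive (inactive). Sources used varied assay methods, commonly transient luciferase assays in mammalian cell lines.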

Structure (SMILES)	odorant receptor agonist call;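 also: active if original authors judged signal statistically different from baseline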
CCCCCCCC(=O)OC	active
Cc1ccc(C(C)C)cc1O	inactive
CCC(=O)C=CC1C(C)=CCCC1(C)C (stereo not drawn)	inactive
CC1CC(C)(c2ccccc2)CO1 (stereo not drawn)	inactive
CCCCCC1COCCC1OC(C)=O (stereo not drawn)	inactive
CCCCC1CCC(=O)O1 (stereo not drawn)	inactive
CC=CC(=O)C1C(C)=CCCC1(C)C (stereo not drawn)	inactive
CC(C)=CCCC(C)CC=O (stereo not drawn)	active
CC(CC=O)c1ccc(C(C)(C)C)cc1 (stereo not drawn)	inactive
COc1ccccc1	inactive
CCCCCCCC(C)=O	active
CCOC(=O)CC1(C)OCCO1	inactive
CCCCCC1C(=O)CCC1CC(=O)OC (stereo not drawn)	active
CC(C)CCCC(C)(C)O	inactive
CCCCCCCC(=O)OCC	active
CCC=C(C)C(O)CCCCC (stereo not drawn)	inactive

Structure (SMILES)	odorant receptor agonist call;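 also: active if original authors judged signal statistically different from baseline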
C=CC(C)(O)CCC=C(C)CCC=C(C)C (stereo not drawn)	inactive
CCCCCCCCC(OC(C)=O)OC(C)=O	active
C=CCOC(=O)COCCC(C)C	inactive
c1ccc2ncccc2c1	active
OCc1ccccc1	active
CC(=O)C=CC1=C(C)CCCC1(C)C	inactive
CCCCCCCCC(C)=O	inactive
CC(C)=CCCC(C)=CCO	active
CC(C)(C)C1CCCCC1OCCCCO (stereo not drawn)	inactive
CC1=CCC2CC1C2(C)C (stereo not drawn)	inactive
COc1ccc(C)cc1	inactive
C=CC(C)(CCC=C(C)C)OC(C)=O (stereo not drawn)	inactive
CC(=O)OCc1ccccc1	inactive
COC1CC2CC1C1CC(C=O)CC21 (stereo not drawn)	inactive
CCCCCCCC(=O)[O-].[H+]	inactive

Biological target: T2, OR1L3 (Homo sapiens) (UniProt Q8NH93)
T2 sequence (whole entry): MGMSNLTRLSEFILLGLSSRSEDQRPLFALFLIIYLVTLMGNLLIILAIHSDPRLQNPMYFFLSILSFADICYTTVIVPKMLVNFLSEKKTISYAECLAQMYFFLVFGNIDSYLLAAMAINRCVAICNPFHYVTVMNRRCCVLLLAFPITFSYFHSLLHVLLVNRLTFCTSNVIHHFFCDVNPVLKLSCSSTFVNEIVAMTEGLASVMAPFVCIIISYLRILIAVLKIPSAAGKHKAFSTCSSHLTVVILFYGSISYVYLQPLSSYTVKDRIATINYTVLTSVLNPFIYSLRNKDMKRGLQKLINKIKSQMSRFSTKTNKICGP
Settings: stereoisomer not certain
Procedure, shortened: as §1

Structure (SMILES)	odorant receptor agonist call;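 also: active if original authors judged signal statistically different from baseline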
CCc1ccc(CC(C)(C)C=O)cc1	inactive
Cc1occc(=O)c1OC(=O)C(C)C	inactive
Cc1ccc(C(C)C)cc1O	inactive
CCC(=O)C=CC1C(C)=CCCC1(C)C (stereo not drawn)	inactive
CC1CC(C)(c2ccccc2)CO1 (stereo not drawn)	inactive
CCCCCC1COCCC1OC(C)=O (stereo not drawn)	inactive
CCCCC1CCC(=O)O1 (stereo not drawn)	inactive
CC=CC(=O)C1C(C)=CCCC1(C)C (stereo not drawn)	active
CC(C)=CCCC(C)CC=O (stereo not drawn)	inactive
CCCC(C)C(=O)OCC (stereo not drawn)	inactive
CC(CC=O)c1ccc(C(C)(C)C)cc1 (stereo not drawn)	inactive
CCOC(=O)CC1(C)OCCO1	inactive
CCCCCC1C(=O)CCC1CC(=O)OC (stereo not drawn)	inactive
CC(C)CCCC(C)(C)O	inactive
CCC=C(C)C(O)CCCCC (stereo not drawn)	inactive
C=CC(C)(O)CCC=C(C)CCC=C(C)C (stereo not drawn)	inactive
CCCCCCCCC(OC(C)=O)OC(C)=O	inactive
C=CCOC(=O)COCCC(C)C	inactive
OCc1ccccc1	inactive
CC(=O)C=CC1=C(C)CCCC1(C)C	inactive
CC(C)=CCCC(C)=CCO	inactive
CC(C)(C)C1CCCCC1OCCCCO (stereo not drawn)	inactive
CC1=CCC2CC1C2(C)C (stereo not drawn)	inactive
COc1ccc(C)cc1	inactive
C=CC(C)(CCC=C(C)C)OC(C)=O (stereo not drawn)	inactive
CC(=O)OCc1ccccc1	inactive
COC1CC2CC1C1CC(C=O)CC21 (stereo not drawn)	inactive
